Bioassay records (PubChem)
A selection: hits, their analogues and other compounds. The true share with any hit is near 4.2%.
XBP1 UPR activ = activators of adaptive arm of unfolded protein response (XBP1); AID 463104; activation, % at 20 µM; CHO-XBP1 luciferase reporter, IRE1-XBP1 UPR activation, luminescence; percent of tunicamycin response, DMSO as zero; hit rate 0.33% among 330,000;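 active = versus positive control, 20 µM dose yields 30% or more activation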;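 also: 100% = tunicamycin at 10 µg/mL and 0% = DMSO only wells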
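Material: CHO cell line with stable XBP1 luciferase reporter; buffer or medium: F12 medium containing 10% fetal bovine serum; compound: single point, 20 µM final compound, 1% DMSO; incubation: 6 h treatment, 37 °C; measured by: glow luminescence from Steady-Glo reagent; evaluation: activation, % of tunicamycin; control set: tunicamycin high, DMSO low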
TMEM16A act = activators or potentiators of mouse TMEM16A chloride channel. B-score at 10 µM. HEK293 TMEM16A/YFP-H148Q/I152L, iodide quench fluorescence; stronger effect = lower value. AID 623877. hit rate 0.3% among 340,000. Q8BHY3;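 active = fluorescence-ratio B-score plate-corrected deviation score at least 3 library SD below zero, with starting fluorescence score within 5 deviations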;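 also: channel opened by trigger with iodide after compound preincubation; score built on the fluorescence ratio of max minus min over baseline; more negative score means more quench and so TMEM16A activation or potentiation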
Target sequence (Q8BHY3 whole entry, looked up): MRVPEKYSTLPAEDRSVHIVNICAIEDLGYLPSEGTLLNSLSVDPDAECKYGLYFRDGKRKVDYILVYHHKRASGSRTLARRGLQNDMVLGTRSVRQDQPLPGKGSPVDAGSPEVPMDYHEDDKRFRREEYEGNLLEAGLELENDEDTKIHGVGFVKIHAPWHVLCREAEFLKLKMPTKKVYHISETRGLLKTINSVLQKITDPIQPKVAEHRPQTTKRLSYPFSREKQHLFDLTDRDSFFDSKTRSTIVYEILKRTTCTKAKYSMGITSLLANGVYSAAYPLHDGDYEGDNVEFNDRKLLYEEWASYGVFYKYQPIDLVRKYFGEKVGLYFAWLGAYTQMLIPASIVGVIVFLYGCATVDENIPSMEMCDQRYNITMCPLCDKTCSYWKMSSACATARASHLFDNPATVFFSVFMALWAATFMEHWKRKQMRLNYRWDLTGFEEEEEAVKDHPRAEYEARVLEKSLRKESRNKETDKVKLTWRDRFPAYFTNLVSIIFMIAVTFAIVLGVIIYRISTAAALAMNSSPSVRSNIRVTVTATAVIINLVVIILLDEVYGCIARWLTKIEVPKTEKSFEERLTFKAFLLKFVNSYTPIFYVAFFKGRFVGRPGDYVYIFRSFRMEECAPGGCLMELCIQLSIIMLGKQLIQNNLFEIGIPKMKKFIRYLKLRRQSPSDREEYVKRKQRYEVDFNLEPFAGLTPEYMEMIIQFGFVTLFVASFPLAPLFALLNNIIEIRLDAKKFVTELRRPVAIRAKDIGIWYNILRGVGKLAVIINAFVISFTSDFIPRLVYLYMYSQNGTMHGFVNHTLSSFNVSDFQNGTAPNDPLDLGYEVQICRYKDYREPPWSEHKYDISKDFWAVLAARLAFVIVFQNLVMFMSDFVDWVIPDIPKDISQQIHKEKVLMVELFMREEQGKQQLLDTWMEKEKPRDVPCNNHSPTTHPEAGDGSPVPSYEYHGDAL
Lipid droplet = hepatic lipid droplet formation modulation. AML12 mouse hepatocytes, oleate lipid droplets, BODIPY imaging. inhibition, % at 6.5 µM. hit rate 0.4% among 240,000;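 active = lipid droplet intensity inhibited by at least 50%, with more than 500 cells counted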
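System: AML12 hepatocytes (mouse). Probe or stimulus: oleic acid at 100 µM to induce lipid droplet formation. Times: overnight treatment with compound plus oleate. Detection: Image-based BODIPY and DAPI two-channel analysis. Evaluation: percent inhibition of filter-corrected integrated lipid droplet intensity per well.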
CHOP inhibitor = blocks CHOP induction under ER stress; CHO-K1 CHOP-promoter luciferase, tunicamycin-induced, 15-18 h; inhibition, % at 10 µM; hit rate 3.8% among 220,000;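 active = compounds that reduced the stress-induced luciferase reporter signal by more than about 70% of percent inhibition, limit read from the data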;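 also: 0% = tunicamycin plus vehicle and 100% = wells without tunicamycin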
CHOP UPR activ = activators of apoptotic arm of unfolded protein response (CHOP) | CHO-CHOP luciferase reporter, UPR activation, luminescence; percent of tunicamycin response over DMSO baseline | activation, % at 10 µM | hit rate 0.34% among 330,000;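 active = at 10 µM dose, activation of 40% or more, normalized to positive control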;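 also: 100% = tunicamycin at 10 µg/mL and 0% = DMSO alone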
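Assay system: CHO cells with stable CHOP pathway luciferase reporter; Buffer or medium: F12 plus 10% serum; Times: 16-18 h cell attachment, then 6 h compound exposure, 37 °C; Signal: luciferase luminescence; Read-out basis: percent activation relative to tunicamycin control; Control set: tunicamycin high control, DMSO low control.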
TMEM16A inh = mouse TMEM16A channel inhibition, primary screen | Q8BHY3 | HEK293 TMEM16A/YFP iodide influx fluorescence, ionomycin | normalized B-score (activity score, 25-100; higher = stronger inhibition) at 10 µM | hit rate 1.2% among 310,000 | AID 588511;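 active = ratio plate-corrected score three or more library SD toward inhibition, starting fluorescence score within five deviations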;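 also: score derived from kinetic fluorescence span divided by baseline fluorescence per well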
The depositor's hits bear a star; i = inactive; . = no result shown.

SMILES | XBP1 UPR activ | TMEM16A act | Lipid droplet | CHOP inhibitor | CHOP UPR activ | TMEM16A inh
Cc1ccccc1NC(=O)/C=C/c1cccs1 | 2 | i | 0 | 6 | 3 | i
CC12CC(O)C3C(CCC4=CC(=O)CCC43C)C1CCC2=CCO (stereo not given) | . | i | . | . | . | .
Cc1cc(C(=O)CSc2nc3ccccc3c(=O)n2C)c(C)n1CC1CCCO1 (stereo not given) | . | . | -48 | 74* | . | .
CC(C)COc1ccc(C(=O)OC2CC(C)(C)OCC2CN(C)C)cc1 (stereo not given) | 1 | i | . | 71* | -1 | i
COc1cccc(NC(=O)CN(C)C(=O)C(Sc2ccccc2)c2ccccc2)c1 (stereo not given) | -1 | i | . | . | 0 | .
Cc1ccc2nc(/C=C/c3cccc(F)c3)ccc2c1 | 0 | i | -2 | 96* | 1 | i
COc1cc(/C=c2\sc3nc(-c4ccncc4)nn3c2=O)ccc1OC(C)=O | . | . | . | 107* | . | .
O=C(O)c1cccc(N2C(=O)/C(=C/c3ccc(SCc4ccc(Cl)cc4)o3)SC2=S)c1 | . | i | 25 | 75* | . | .
CCN(C(=O)c1cc2c(=O)[nH]c3ccc(C)cc3c2s1)c1ccccc1C | 7 | i | -14 | 96* | 13 | i
NC(=O)c1ccc2c(=O)n3c(-c4cc(Cl)c(N)c(Cl)c4)csc3nc2c1 | 1 | i | 43 | 88* | -2 | i
CCC(C)n1c(=S)[nH]c2c(sc3ccc([N+](=O)[O-])cc32)c1=O (stereo not given) | -1 | i | -18 | -6 | 1 | 25*
CCn1c(SCC(=O)N/N=C/c2c[nH]c3ccccc23)nnc1-c1ccc(C(C)(C)C)cc1 | -3 | i | 2 | 25 | -2 | 25*
CC1CCCN(C(=O)CCc2nnc(-c3ccc4c(c3)OCO4)o2)C1 (stereo not given) | -1 | i | -5 | . | 4 | i
O=C(Nc1ccc(F)c(Cl)c1)C1CC(=O)n2c(nc3ccccc32)N1 (stereo not given) | 0 | i | 0 | 76* | -2 | i
O=C1CCCN1CCC(=O)N1CCCC(N2CCN(c3ccccc3F)CC2)C1 (stereo not given) | -2 | i | -2 | . | 0 | i
CN1CCN(c2ccccc2NC(=O)c2sc3ccccc3c2Cl)CC1 | 3 | i | 6 | 24 | -1 | i
O=C(Nc1ccc(N2CCN(C(=O)c3ccccc3)CC2)cc1)c1ccc(Br)o1 | -5 | i | -12 | 34 | -2 | i
Cc1ccc2[nH]c(=O)c(CN(Cc3ccc4c(c3)OCO4)Cc3nnnn3C3CCCC3)cc2c1 | -6 | i | -48 | 72* | 0 | i
O=C(NCCCc1ccc(F)cc1)C1CCC(=O)N(CCCN2CCCC2=O)C1 (stereo not given) | -7 | i | -7 | . | -1 | i
CCCc1nc(SCC(=O)c2ccccc2)c2c(=O)n(C)c(=O)n(C)c2n1 | -2 | i | -1 | 74* | 1 | i
Cc1cc(C(=O)OCC(=O)N2CCc3ccccc32)c(C)o1 | 6 | i | 5 | 82* | 6 | i
CCOc1cc(/C=N/NC(=O)c2ccncc2)ccc1OC(=O)c1ccc([N+](=O)[O-])cc1 | -1 | i | . | 81* | 0 | i
Cc1[nH]n(-c2ccccc2)c(=O)c1/C=N/N1CCOCC1 | -1 | -7.4* | 21 | 5 | 2 | i
COc1ccc(NC(=O)Cn2nnc(-c3ccccc3NC(=O)c3cccs3)n2)cc1 | 5 | i | . | 73* | -1 | i
COCCCNC(=O)Cn1c(=O)oc2cc(S(=O)(=O)N3CC(C)CC(C)C3)ccc21 (stereo not given) | -8 | i | -23 | . | 0 | i
SMILES | XBP1 UPR activ | TMEM16A act | Lipid droplet | CHOP inhibitor | CHOP UPR activ | TMEM16A inh
COc1ccc(N=C2SCC(=O)N2CCc2ccc(OC)c(OC)c2)cc1 | 0 | i | 10 | -6 | -1 | i
Cc1ccccc1N=Cc1cc2c(cc1O)OC(N)=C(C#N)C2c1ccccc1 (stereo not given) | 0 | i | -6 | 89* | 2 | i
O=C(C1CCC1)N1CCN(c2cccc(C(F)(F)F)c2)CC1 | 0 | i | -15 | . | 3 | i
Cc1ccc(S(=O)(=O)N2CCCC2CNC(=O)C(=O)NCc2ccccn2)cc1 (stereo not given) | 0 | i | . | . | 5 | i
COc1ccccc1NC(=S)NC(=O)CCCOc1ccc(Cl)cc1Cl | -1 | i | 8 | 77* | -1 | i
c1ccc(-c2nnc(CN3CCN(c4ccccc4)CC3)o2)cc1 | 1 | i | 17 | -1 | -1 | i
Cn1cc(CN2C[C@H]3CC[C@H]2C3)c(-c2ccccc2F)n1 | 2 | i | 9 | 2 | 0 | i
CCCCCCc1cc2cc(C(=O)Nc3ccccc3)c(=O)oc2cc1O | 7 | i | -4 | 71* | 14 | i
COc1ccc(-n2c(=O)c3ccccc3n(CC(=O)c3ccccc3)c2=O)cc1OC | 2 | i | 6 | -21 | 2 | i
O=C(C1CCN(c2nnc(-n3cccc3)s2)CC1)N1CCN(c2cccc(C(F)(F)F)c2)CC1 | -3 | i | . | 77* | -2 | i
O=C(/C=C/c1ccccc1)Nc1cc(NC(=O)/C=C/c2ccccc2)cc(C(=O)O)c1 | -4 | i | -2 | . | -2 | i
O=C(CSc1ncnc2c1oc1ccccc12)Nc1cccc(C(F)(F)F)c1 | -1 | i | . | 79* | -2 | i
CC(C)(C)n1ncc2c(=O)n(CC(=O)NC3CCCCC3)cnc21 | 8 | i | . | -31 | 1 | i
O=C1NN(c2cccc(Br)c2)C(=O)/C1=C/c1ccc(-c2cc([N+](=O)[O-])ccc2O)o1 | -2 | i | -13 | 104* | 0 | i
O=C(C[n+]1cc(Br)cc2ccccc21)c1ccc(Br)cc1 | -4 | i | 1 | . | 2 | i
CC(=O)Cc1nsc(NC(=O)c2cn(-c3ccccc3)nc2-c2ccc(Br)cc2)n1 | 2 | i | -1 | 61 | 2 | i
Cc1cc(C=C2C(=O)c3ccccc3C2=O)c(C)n1-c1ccc(C(=O)O)cc1 | 1 | i | -2 | -3 | -1 | i
CC1CCN(C(=O)C2CCN(CC(C)c3ccccc3)CC2)CC1 (stereo not given) | -3 | i | 15 | 32 | 0 | 25*
Cc1ccc(C)c(NC(=O)Cn2nc(-c3ccccc3)nc2-c2ccccc2)c1 | 0 | i | . | 87* | -2 | i
CCCN1C2CCCC1CC(NC(=O)c1ccccc1OC)C2 (stereo not given) | -5 | i | 16 | . | 2 | 100*
CCN(CC)Cc1cc2ccccc2c2c1COC2 | -3 | i | . | -9 | -2 | 25*
COc1ccc(OCC(=O)Nc2cc(OC)ccc2N2CCCCC2)cc1 | -4 | i | -5 | . | 2 | i
COC(=O)c1c(NC(=O)C2CC(=O)NN2Cc2ccccc2)sc(C)c1C (stereo not given) | 6 | i | . | -1 | 0 | i
